Source: ChEMBL document CHEMBL1145009 (J Med Chem, 2003)

Tests used:
[1] = target: T1, Gonadotropin-releasing hormone receptor (Homo sapiens, UniProt P30968); assay: Antagonist concentration required to inhibit specific binding of [125I]leuprorelin to human luteinizing releasing hormone receptor in cloned chinese hamster ovary (CHO) cells.; format: cell-based
T1 sequence (P30968 whole entry): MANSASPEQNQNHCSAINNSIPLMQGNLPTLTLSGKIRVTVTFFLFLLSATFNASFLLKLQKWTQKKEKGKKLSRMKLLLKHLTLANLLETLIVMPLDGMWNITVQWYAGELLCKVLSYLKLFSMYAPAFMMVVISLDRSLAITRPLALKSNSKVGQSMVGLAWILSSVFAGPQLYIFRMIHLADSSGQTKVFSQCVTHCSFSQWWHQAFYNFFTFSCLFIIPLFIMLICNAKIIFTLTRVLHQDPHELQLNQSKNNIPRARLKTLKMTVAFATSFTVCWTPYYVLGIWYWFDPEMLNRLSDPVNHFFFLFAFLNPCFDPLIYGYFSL

Cynomolgus monkey = assay: (§1) Tested for oral absorption in Cynomolgus Monkey at the dose of 10 mg/kg, activity expressed as area under curve (AUC); format: ADME, organism-based, Macaca fascicularis; design: dose 10 mg/kg, route oral; conditions: in vivo
Outline: (§2)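 Single oral dose of 10 mg/kg as suspension in 0.5% methylcellulose to female cynomolgus monkeys (4–8 years, n = 3). Forearm-vein heparin plasma taken at 1, 3 and 6 h, deproteinized with 5% acetonitrile/0.05% TFA, compound measured by reverse-phase HPLC with UV detection at 320 nm.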

[2] = Tested for oral absorption in Cynomolgus Monkey at the dose of 10 mg/kg, activity expressed as Cmax; format: ADME, organism-based, Macaca fascicularis; design: dose 10 mg/kg, route oral; conditions: in vivo; outline: as §2
[3] = Tested for oral absorption in Cynomolgus Monkey at the dose of 10 mg/kg, activity expressed as Tmax (time required for Cmax); format: ADME, organism-based, Macaca fascicularis; design: dose 10 mg/kg, route oral; conditions: in vivo; outline: as §2
[4] = as §1; format: ADME, organism-based, Macaca fascicularis; design: dose 10 mg/kg, route oral; conditions: in vivo; outline: as §2
[5] = Tested for plasma LH concentration in Castarted male Cynomolgus monkeys for oral administration at the dose of 10 mg/kg after 4 h; format: functional, Cercopithecidae
Outline: (§3)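 Male cynomolgus monkeys (4–9 years), castrated more than 6 months earlier and chair-restrained, given 10 mg/kg orally (3 mL/kg, n = 3) in 0.5% methylcellulose with 1.2% citric acid; vehicle group n = 3. Femoral-vein heparin plasma taken at 0–48 h; LH measured by mouse testicular cell bioassay. Mean ± SEM, also as % of 0 h value.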

[6] = Tested for plasma LH concentration in Castarted male Cynomolgus monkeys for oral administration at the dose of 10 mg/kg after 0 h; format: functional, Cercopithecidae; outline: as §3
[7] = Tested for plasma LH concentration in Castarted male Cynomolgus monkeys for oral administration at the dose of 10 mg/kg after 2 h; format: functional, Cercopithecidae; outline: as §3
[8] = Tested for plasma LH concentration in Castarted male Cynomolgus monkeys for oral administration at the dose of 30 mg/kg after 0 h; format: functional, Cercopithecidae
Outline: (§4)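 Castrated (more than 6 months) male cynomolgus monkeys aged 4–9 years, chair-restrained, dosed orally at 30 mg/kg (3 mL/kg, n = 3) as suspension in 0.5% methylcellulose/1.2% citric acid; vehicle controls n = 3. Plasma LH from femoral-vein samples through 48 h, assayed by bioassay with mouse testicular cells; mean ± SEM and % of pretreatment.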

[9] = Tested for plasma LH concentration in Castarted male Cynomolgus monkeys for oral administration at the dose of 10 mg/kg after 8 h; format: functional, Cercopithecidae; outline: as §3
[10] = Tested for plasma LH concentration in Castarted male Cynomolgus monkeys for oral administration at the dose of 10 mg/kg after 24 h; format: functional, Cercopithecidae; outline: as §3
[11] = Tested for plasma LH concentration in Castarted male Cynomolgus monkeys for oral administration at the dose of 30 mg/kg after 4 h; format: functional, Cercopithecidae; outline: as §4
[12] = Tested for plasma LH concentration in Castarted male Cynomolgus monkeys for oral administration at the dose of 30 mg/kg after 8 h; format: functional, Cercopithecidae; outline: as §4
[13] = Tested for plasma LH concentration in Castarted male Cynomolgus monkeys for oral administration at the dose of 30 mg/kg after 24 h; format: functional, Cercopithecidae; outline: as §4
[14] = Tested for plasma LH concentration in Castarted male Cynomolgus monkeys for oral administration at the dose of 10 mg/kg after 48 h; format: functional, Cercopithecidae; outline: as §3
[15] = Tested for plasma LH concentration in Castarted male Cynomolgus monkeys for oral administration at the dose of 30 mg/kg after 48 h; format: functional, Cercopithecidae; outline: as §4
[16] = Tested for plasma LH concentration in Castarted male Cynomolgus monkeys for oral administration at the dose of 30 mg/kg after 2 h; format: functional, Cercopithecidae; outline: as §4

SMILES	IC50 [1]	other results
CCC(=O)Nc1ccc(-c2sc3c(c2CN(C)Cc2ccccc2)c(=O)n(-c2cccc(OC)c2)c(=O)n3Cc2c(F)cccc2F)cc1	0.2 nM	
CNC(=O)Nc1ccc(-c2sc3c(c2CN(C)Cc2ccccc2)c(=O)n(-c2ccccc2)c(=O)n3Cc2c(F)cccc2F)cc1	0.1 nM	
CCC(=O)Nc1ccc(-c2sc3c(c2CN(C)Cc2ccccc2)c(=O)n(-c2ccccc2)c(=O)n3Cc2c(F)cccc2F)cc1		AUC (Cynomolgus monkey): 2.5 µM·h; Cmax [2]: 630 nM; Tmax [3]: 3 h
CCC(=O)N(C)c1ccc(-c2sc3c(c2CN(C)Cc2ccccc2)c(=O)n(-c2cccc(OC)c2)c(=O)n3Cc2c(F)cccc2F)cc1	20 nM	
CCONC(=O)Nc1ccc(-c2sc3c(c2CN(C)Cc2ccccc2)c(=O)n(-c2ccccc2)c(=O)n3Cc2c(F)cccc2F)cc1	0.2 nM	
COc1ccc(-c2sc3c(c2CN(C)Cc2ccccc2)c(=O)n(-c2ccccc2)c(=O)n3Cc2c(F)cccc2F)cc1	50 nM	
COc1ccc(-c2sc3c(c2CN(C)Cc2ccccc2)c(=O)n(CC(C)C)c(=O)n3Cc2c(F)cccc2F)cc1	400 nM	
COc1ccc(-c2sc3c(c2CN(C)Cc2ccccc2)c(=O)n(Cc2ccccc2)c(=O)n3Cc2c(F)cccc2F)cc1	400 nM	
CC(C)ONC(=O)Nc1ccc(-c2sc3c(c2CN(C)Cc2ccccc2)c(=O)n(-c2ccccc2)c(=O)n3Cc2c(F)cccc2F)cc1	0.6 nM	
CN(Cc1ccccc1)Cc1c(-c2ccc(NC(=O)NO)cc2)sc2c1c(=O)n(-c1ccccc1)c(=O)n2Cc1c(F)cccc1F	0.4 nM	
COc1ccc(-c2sc3c(c2CN(C)Cc2ccccc2)c(=O)n(-c2ccccc2Cl)c(=O)n3Cc2c(F)cccc2F)cc1	80 nM	
COc1ccc(-c2sc3c(c2CN(C)Cc2ccccc2)c(=O)n(-c2ccc(Cl)cc2)c(=O)n3Cc2c(F)cccc2F)cc1	200 nM	
COc1ccc(-c2sc3c(c2CN(C)Cc2ccccc2)c(=O)n(-c2cccc(Cl)c2)c(=O)n3Cc2c(F)cccc2F)cc1	200 nM	
COc1cccc(-n2c(=O)c3c(CN(C)Cc4ccccc4)c(-c4ccc([N+](=O)[O-])cc4)sc3n(Cc3c(F)cccc3F)c2=O)c1	20 nM	
CC(C)NC(=O)Nc1ccc(-c2sc3c(c2CN(C)Cc2ccccc2)c(=O)n(-c2ccccc2)c(=O)n3Cc2c(F)cccc2F)cc1	0.2 nM	
COc1cccc(-n2c(=O)c3c(CN(C)Cc4ccccc4)c(-c4ccc(N)cc4)sc3n(Cc3c(F)cccc3F)c2=O)c1	1 nM	
CN(Cc1ccccc1)Cc1c(-c2ccc(NC(=O)c3ccccc3)cc2)sc2c1c(=O)n(-c1ccccc1)c(=O)n2Cc1c(F)cccc1F	1 nM	
CC(C)C(=O)Nc1ccc(-c2sc3c(c2CN(C)Cc2ccccc2)c(=O)n(-c2ccccc2)c(=O)n3Cc2c(F)cccc2F)cc1	0.4 nM	
COc1ccc(-c2sc3c(c2CN(C)Cc2ccccc2)c(=O)n(-c2ccc(OC)cc2)c(=O)n3Cc2c(F)cccc2F)cc1	30 nM	
COc1cccc(-n2c(=O)c3c(CN(C)Cc4ccccc4)c(-c4ccc(NC(=O)C(C)C)cc4)sc3n(Cc3c(F)cccc3F)c2=O)c1	0.3 nM	
COc1ccc(-c2sc3c(c2CN(C)Cc2ccccc2)c(=O)n(-c2ccccc2OC)c(=O)n3Cc2c(F)cccc2F)cc1	200 nM	
COc1ccc(-c2sc3c(c2CN(C)Cc2ccccc2)c(=O)n(-c2cccc(OC)c2)c(=O)n3Cc2c(F)cccc2F)cc1	20 nM	
CCNC(=O)Nc1ccc(-c2sc3c(c2CN(C)Cc2ccccc2)c(=O)n(-c2ccccc2)c(=O)n3Cc2c(F)cccc2F)cc1		AUC [4]: 0.27 µM·h; Cmax [2]: 63 nM; Tmax [3]: 3 h
COc1ccc(-c2sc3c(c2CN(C)Cc2ccccc2)c(=O)n(C2CCCCC2)c(=O)n3Cc2c(F)cccc2F)cc1	700 nM	
CONC(=O)Nc1ccc(-c2sc3c(c2CN(C)Cc2ccccc2)c(=O)n(-c2ccccc2)c(=O)n3Cc2c(F)cccc2F)cc1 [SUFUGOLIX]		LH concentration [5]: 0.37 mU ml-1; LH concentration [6]: 1.01 mU ml-1; LH concentration [7]: 0.74 mU ml-1; LH concentration [8]: 0.91 mU ml-1; AUC [4]: 0.85 µM·h; Cmax [2]: 210 nM; LH concentration [9]: 0.19 mU ml-1; LH concentration [10]: 0.18 mU ml-1; LH concentration [11]: 0.25 mU ml-1; Tmax [3]: 6 h; LH concentration [12]: 0.13 mU ml-1; LH concentration [13]: 0.1 mU ml-1; LH concentration [14]: 0.76 mU ml-1; LH concentration [15]: 0.71 mU ml-1; LH concentration [16]: 0.55 mU ml-1
